Test results from PMC4697833 (Bioorganic & medicinal chemistry, 2015).
Like-named read-outs stand apart in the source and are kept apart here.

How the values were obtained:
CD34+CD38− BM cells [1] = assay: Flow cytometry viability of CD34+CD38− bone marrow cells; format: cell-based, human
How it was run: (§1)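 Cells were plated at 1 × 10⁶ cells/mL with test compound (25 µM) or doxorubicin (0.5 µM) for 12 h (final DMSO 0.03%). Staining was CD34/CD38, then Annexin V/7-AAD, with over 5 × 10⁴ events. Viability is the unstained fraction, mean ± S.D. of n ≥ 3; unpaired t-tests.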

[2] = system: NCI/ADR-RES (ovarian cancer; adriamycin-resistant); settings: read-out: IC50 NCI/ADR-RES, previously reported; cited from earlier work
TEX cells [3] = assay: Methylcellulose clonal growth assay with TEX cells; format: cell-based, human; settings: 11 d growth on methylcellulose
How it was run: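 TEX cells were suspended in methylcellulose medium with penicillin (100 I.U./mL) and streptomycin (100 µg/mL) at a final 1.2 × 10⁴ cells/mL, i.e. 6,000 cells/well. Test compound, diluted in TEX medium, or DMSO (0.05%, control) was added. Cells were plated as technical triplicates and grown 11 d at 37 °C, 5% CO₂. Two people counted colonies independently at 10X. Values are the mean of 3 biological replicates ± S.D., with unpaired t-tests against DMSO.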

CD34+CD38− TEX cells = assay: Flow cytometry viability of CD34+CD38− TEX cells; format: cell-based; settings: Homo sapiens, 12 h
How it was run: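 TEX cells at 1 × 10⁶ cells/mL were dosed for 12 h at 37 °C, 20% O₂, 5% CO₂ (final DMSO 0.03% v/v). Test compound was given at 25, 15 or 2.5 µM; the doxorubicin reference at 2.5, 0.5 or 0.05 µM. Cells were stained for CD34/CD38 (10 min, 4 °C), then Annexin V-FITC/7-AAD (10 min, RT, dark). Over 5 × 10⁴ events were collected. Viable cells were double-negative. Values are mean ± S.D. of 3–5 biological replicates; unpaired t-test versus untreated.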

[4] = system: total bone marrow cell population; assay: Flow cytometry viability of total bone marrow cells; format: cell-based, human
How it was run: as §1

[5] = system: U-87 MG (glioblastoma multiforme); assay: Alamar blue cytotoxicity assay, U-87 MG; format: cell-based, human; settings: read-out: Growth inhibitory activity (IC50) U-87 MG; mean ± S.D.
TEX cells [6] = assay: Alamar blue cytotoxicity assay, TEX; format: cell-based, human; settings: read-out: Growth inhibitory activity (IC50) TEX
How it was run: (§2)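 Suspension cells (CCRF-CEM; TEX in IMDM with L-glutamine, 15% FBS, SCF 20 ng/mL, IL-3 2 ng/mL, penicillin/streptomycin) were seeded at 10,000 cells/well 24 h before compound addition. Cultures were kept at 37 °C in humidified 5% CO₂. Viability was read with Alamar blue. IC50 is mean ± S.D. of n ≥ 3 biological replicates.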

[7] = system: murine AML cell line B140H (cytarabine-resistant); assay: Murine cytotoxicity assay, B140H; format: cell-based; settings: read-out: Growth inhibitory activity (IC50) B140H
How it was run: (§3)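 Murine AML lines were used: B117P and B140P from BXH-2 mice, which develop leukemia from an endogenous murine leukemia virus, and their counterparts B117H and B140H. Cells per well were 25,000 (B117P), 28,000 (B117H), 36,000 (B140P) and 44,000 (B140H) in 96-well format. IC50 values are mean ± S.D. from biological triplicate.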

[8] = system: MCF-7 (breast adenocarcinoma); assay: Alamar blue cytotoxicity assay, MCF-7; format: cell-based, human
How it was run: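 MCF-7 cells were grown in MEM with 10% FBS, bovine insulin 0.01 mg/mL, penicillin and streptomycin at 37 °C in 5% CO₂. They were detached with trypsin-EDTA or TrypLE and seeded at 5,000 cells/well 24 h before dosing. Readout was Alamar blue reduction. IC50 is mean ± S.D. from n ≥ 3 biological replicates.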

[9] = system: CCRF-CEM (acute lymphoblastic leukemia); assay: Alamar blue cytotoxicity assay, CCRF-CEM; format: cell-based, human; settings: read-out: Growth inhibitory activity (IC50) CCRF-CEM
How it was run: as §2

[10] = system: murine AML cell line B117H (cytarabine-resistant); assay: Murine cytotoxicity assay, B117H; format: cell-based; settings: read-out: Growth inhibitory activity (IC50) B117H
How it was run: as §3

[11] = system: HL-60 (acute promyelocytic leukemia); assay: Alamar blue cytotoxicity assay, HL-60; format: cell-based, human; settings: read-out: Growth inhibitory activity (IC50) HL-60; mean ± S.D.
TEX cells [12] = assay: Intracellular ROS induction; format: cell-based, human; settings: 30 min
How it was run: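 TEX cells were seeded at 5 × 10⁵ cells/mL and incubated overnight at 37 °C, 5% CO₂. They were then exposed to test compound at 25 or 100 µM, with H₂O₂ 100 µM as positive control. CellROX Green (5 µM final) was added at once, followed by 30 min at 37 °C. Cells were washed twice in FACS buffer and 5 × 10⁴ events recorded. Median fluorescence was normalized to untreated control. Runs were in quadruplicate (H₂O₂ triplicate); mean ± S.D.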

[13] = system: murine AML cell line B140P; assay: Murine cytotoxicity assay, B140P; format: cell-based; settings: read-out: Growth inhibitory activity (IC50) B140P
How it was run: as §3

[14] = system: murine AML cell line B117P; assay: Murine cytotoxicity assay, B117P; format: cell-based; settings: read-out: Growth inhibitory activity (IC50) B117P
How it was run: as §3

[15] = system: NCI/ADR-RES (ovarian cancer; adriamycin-resistant); assay: Alamar blue cytotoxicity assay, NCI/ADR-RES; format: cell-based, human; settings: read-out: Growth inhibitory activity (IC50) NCI/ADR-RES; mean ± S.D.
How it was run: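 Adherent NCI/ADR-RES cells were seeded at 5,000 cells/well 24 h prior to compound treatment and kept at 37 °C, 5% CO₂. Growth was measured by Alamar blue. IC50 values are mean ± S.D. over n ≥ 3 biological replicates.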

DU-145 (prostate cancer) = assay: Alamar blue cytotoxicity assay, DU-145; format: cell-based, human; settings: read-out: Growth inhibitory activity (IC50) DU-145; mean ± S.D.
[16] = system: GBM6 (glioblastoma multiforme); assay: Alamar blue cytotoxicity assay, GBM6; format: cell-based, human; settings: read-out: Growth inhibitory activity (IC50) GBM6; mean ± S.D.
total BM = settings: cited from earlier work
Measured LogD7.4 = format: physicochemical; settings: pH 7.4
How it was run: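 LogD at pH 7.4 was determined experimentally by liquid-liquid distribution chromatography, run by a contract analytical lab. Each value is the average of two measurements. The assay's measurable range is 1–5 log units.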

[17] = mice, oral dosing 40 mg/kg; cited from earlier work
CD34+CD38− BM cells [18] = settings: 5 µM for 18 hrs; cited from earlier work
[19] = mouse plasma; cited from earlier work

COc1cccc2c1C(=O)c1c(O)c3c(c(O)c1C2=O)C[C@@](O)(C(=O)CO)C[C@@H]3O[C@H]1C[C@H](N)[C@H](O)[C@H](C)O1 [DOX, Doxorubicin]
reduction in the primitive CD34+CD38− BM population viability (CD34+CD38− BM cells [1]; 0.5 µM, 12 hr): 85% | IC50 [2]: > 500 µM | Colonies (mean number ± S.D.) (TEX cells [3]; 0.1 µM): 0.7 ± 1.3 | viability at 0.5 µM (CD34+CD38− TEX cells; read-out: viability of CD34+CD38− TEX cells): 6% | reduction in total BM viability ([4]; 0.5 µM, 12 hr): 56%

C=C1C(=O)O[C@@H]2[C@H]3O[C@]3(C)CC/C=C(\CO)CC[C@@H]12 [MelB, Melampomagnolide B]
IC50 [5]: 16.3 ± 6.8 µM | IC50 (TEX cells [6]; 48 hr treatment, mean ± S.D.): 6.8 ± 2.3 µM | IC50 ([7]; mean ± S.D.): 2.2 ± 0.7 µM | IC50 ([8]; read-out: Growth inhibitory activity (IC50) MCF-7, mean ± S.D.): 9.5 ± 1.9 µM | IC50 ([9]; mean ± S.D.): 5.5 ± 1.2 µM | IC50 ([10]; mean ± S.D.): 2.5 ± 1 µM | Colonies (mean number ± S.D.) (TEX cells [3]; 2.5 µM): 5.3 ± 1.6 | Colonies (mean number ± S.D.) (TEX cells [3]; 15 µM, N.D. = clonal growth not detected): 0.1 ± 0.3 | IC50 [11]: 7.5 ± 3 µM | induction of intracellular ROS (MFI normalized to untreated control) (TEX cells [12]; 25 µM): No observable induction of ROS | induction of intracellular ROS (MFI normalized to untreated control) (TEX cells [12]; 100 µM): No observable induction of ROS | IC50 ([13]; mean ± S.D.): 2.9 ± 1 µM | IC50 ([14]; mean ± S.D.): 2.1 ± 0.8 µM | IC50 [15]: 15 ± 4.9 µM | reduction in total BM viability ([4]; 25 µM, 12 h): 22–26% | IC50 (DU-145 (prostate cancer)): 14.3 ± 5.9 µM | IC50 [16]: 4.5 ± 1.9 µM

C=C1C(=O)O[C@H]2[C@H]1CC/C(C)=C/CC[C@@]1(C)O[C@@H]21 [PTL, Parthenolide]
IC50 (TEX cells [6]; Homo sapiens, 48 h): 2.8 ± 0.2 µM | IC50 ([7]; Mus musculus): 3.4 ± 1.1 µM | IC50 ([8]; Homo sapiens, MCF7, read-out: Growth inhibitory activity (IC50) MCF-7): 9.7 ± 2.8 µM | toxicity to primitive CD34+CD38− BM cells (CD34+CD38− BM cells [1]; 25 µM, 12 h): no significant toxicity | toxicity to total BM (total BM; 5 µM for 18 hrs): non-toxic | overall BM toxicity (total BM; 7.5 µM for 18 hrs): some overall BM toxicity | IC50 ([9]; Homo sapiens, CCRF-CEM): 4.7 ± 1.6 µM | IC50 ([10]; Mus musculus): 4.7 ± 1.6 µM | Colonies (mean number ± S.D.) (TEX cells [3]; 2.5 µM): 2.6 ± 2.7 | chromatographic logD (Measured LogD7.4): 1.79 | concentration in serum [17]: approximately 200 nM | induction of intracellular ROS (MFI normalized to untreated control) (TEX cells [12]; 100 µM): 1.6 fold | viability at 25 µM (CD34+CD38− TEX cells; read-out: cell viability of CD34+CD38− TEX cells): 1 to 10% | toxicity to CD34+CD38− BM cells (CD34+CD38− BM cells [18]): non-toxic | IC50 ([13]; Mus musculus): 5.8 ± 2.3 µM | IC50 ([14]; Mus musculus): 1.1 ± 0.2 µM | reduction in total BM viability ([4]; 25 µM, 12 h): 48% | plasma half-life t1/2 [19]: 1.6 h

Nc1ccn([C@@H]2O[C@H](CO)[C@@H](O)C2(F)F)c(=O)n1 [gemcitabine]
IC50 [2]: > 500 µM

OO [hydrogen peroxide]
induction of intracellular ROS (MFI normalized to untreated control) (TEX cells [12]; 100 µM): 3.1 fold
